Laboratory results reported in ChEMBL document CHEMBL1165967, “Synthesis and biological evaluation of pyrimidine analogs of antimycobacterial purines” (Bioorg Med Chem, 2010).
Values after ≈ are worked out from the molar mass of the structure shown.

Experiments:
[1] = tested on: Mycobacterium tuberculosis; assay: Antimycobacterial activity against Mycobacterium tuberculosis H37Rv by twofold dilution method; type: functional, organism-based
Outline: (§1)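 M. tuberculosis H37Rv (ATCC 27294) grown in BACTEC 12B medium, tested by Microplate Alamar Blue Assay across 10 twofold dilutions from 100 to 0.19 µg/mL. IC90 and IC50 taken from dose–response curve fitting.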

[2] = Chemical stability in DMSO-d6 solution assessed as cyclization after 25 days; type: physicochemical; settings: 600 h
[3] = tested on: Vero; assay: Cytotoxicity against african green monkey Vero cells after 72 hrs by MTT assay; type: cell-based; settings: Chlorocebus sabaeus
Outline: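 VERO cell cytotoxicity screen: cells exposed to compound for 72 h, viability read by MTT (CellTiter 96 non-radioactive proliferation reagent); EC50 obtained by curve fitting of the dose–response.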

[4] = Chemical stability in DMSO-d6/D2O solution assessed as cyclization after 25 days; type: physicochemical; settings: for Stability: 600 h
[5] = Chemical stability in CD3OD solution assessed as cyclization after 25 days; type: physicochemical; settings: read-out: Activity
[6] = Solubility in DMSO-d6/D2O solution; type: physicochemical
[7] = Solubility in CD3OD solution; type: physicochemical
[8] = tested on: Mycobacterium tuberculosis; assay: Antimycobacterial activity against Mycobacterium tuberculosis H37Rv at 6.25 ug/mL by twofold dilution method; type: functional
[9] = tested on: Mycobacterium tuberculosis; assay: Antimycobacterial activity against Mycobacterium tuberculosis; type: functional, organism-based; outline: as §1

Structure (SMILES) | IC50 [1] [µg/mL] | IC90 [1] [µg/mL] | also measured
COc1ccc(CNc2nc(F)nc(-c3ccco3)c2NC=O)cc1 | < 0.2 | < 0.2 | Stability [2]: Stable; IC50 [3]: > 40 µg/mL; Stability [4]: Stable
COc1ccc(COc2ncnc(-c3ccco3)c2N)cc1 | > 100 | > 100 | 
COc1ccc(CNc2nc(OC)nc(-c3ccco3)c2NC=O)cc1 | 0.53 (≈ 1.5 µM) | 1.5 (≈ 4.23 µM) | Stability [2]: Stable; IC50 [3]: > 40 µg/mL; Stability [4]: Stable; degraded at 600 h [5]: 12%
COc1ccc(Cn2cncc2-c2cc(-c3ccco3)ncn2)cc1 | 9.8 (≈ 29.5 µM) | 14 (≈ 42.1 µM) | 
COc1ccc(CNc2ncnc(-c3ccco3)c2NC=O)cc1 | 0.22 (≈ 0.678 µM) | 0.56 (≈ 1.73 µM) | Stability [2]: Stable; IC50 [3]: > 40 µg/mL; degraded at 600 h [5]: 90%
CNc1c(NCc2ccc(OC)cc2)ncnc1-c1ccco1 | 9 (≈ 29 µM) | 15 (≈ 48.3 µM) | 
COc1ccc(CNc2ncnc(-c3ccco3)c2N(C)C)cc1 | 17 (≈ 52.4 µM) | > 100 | 
COc1ccc(CNc2nc([N+](=O)[O-])nc(-c3ccco3)c2NC=O)cc1 | 0.59 (≈ 1.6 µM) | 1.1 (≈ 2.98 µM) | IC50 [3]: > 40 µg/mL
COc1ccc(COc2ncnc(-c3ccco3)c2[N+](=O)[O-])cc1 | > 50 | > 50 | 
COc1ccc(CN(C)c2cc(-c3ccco3)ncn2)cc1 | 5.5 (≈ 18.6 µM) | 7.1 (≈ 24 µM) | solubility [6]: Insoluble; solubility [7]: Insoluble
COc1ccc(CN(C)c2cc(-c3ccco3)nc(Cl)n2)cc1 | 1.4 (≈ 4.25 µM) | 3 (≈ 9.1 µM) | IC50 [3]: 22 µg/mL (≈ 66.7 µM)
COc1ccc(CNc2ncnc(-c3ccco3)c2[N+](=O)[O-])cc1 | 13 (≈ 39.8 µM) | 21 (≈ 64.4 µM) | 
COc1ccc(COc2cc(-c3ccco3)nc(Cl)n2)cc1 | > 100 | > 100 | 
COc1ccc(COc2cc(-c3ccco3)ncn2)cc1 | > 100 | > 100 | 
COc1ccc(CN(C=O)c2c(-c3ccco3)nc[nH]c2=O)cc1 | 68 (≈ 209 µM) | 92 (≈ 283 µM) | 
COc1ccc(CN(C)c2ncnc(-c3ccco3)c2[N+](=O)[O-])cc1 | 5.7 (≈ 16.7 µM) | 13 (≈ 38.2 µM) | 

Structure (SMILES) | IC50 [1] [µg/mL] | IC90 [1] [µg/mL] | also measured
COc1ccc(CNc2cc(-c3ccco3)ncn2)cc1 |  |  | inhibition at 6.25 µg/mL [8]: 0%
COc1ccc(Cn2cnc3c(-c4ccco4)nc(Cl)nc32)cc1 |  |  | IC90 [9]: 0.82 µg/mL (≈ 2.41 µM)
COc1ccc(Cn2cnc3c(-c4ccco4)ncnc32)cc1 |  |  | IC50 [9]: < 0.2 µg/mL
COc1ccc(CNc2ncnc(-c3ccco3)c2N)cc1 |  |  | inhibition at 6.25 µg/mL [8]: 0%
CCNc1c(NCc2ccc(OC)cc2)ncnc1-c1ccco1 | 36 (≈ 111 µM) | 46 (≈ 142 µM) | 
COc1ccc(CNc2nc(C)nc(-c3ccco3)c2NC=O)cc1 | < 0.2 | 0.33 (≈ 0.975 µM) | Stability [2]: Stable; IC50 [3]: > 40 µg/mL; degraded at 600 h ([4]; DMSO-d6/D2O solution, read-out: Activity): 40%; degraded at 600 h [5]: 90%
COc1ccc(CNc2nc(Cl)nc(-c3ccco3)c2NC=O)cc1 | < 0.2 | 0.2 (≈ 0.557 µM) | Stability [2]: Stable; IC50 [3]: > 40 µg/mL; Stability [4]: Stable; degraded at 600 h [5]: 12%
COc1ccc(CN(C)c2ncnc(-c3ccco3)c2NC=O)cc1 | > 100 | > 100 | 
NCC[C@H](O)C(=O)N[C@@H]1C[C@H](N)[C@@H](O[C@H]2O[C@H](CN)[C@@H](O)[C@H](O)[C@H]2O)[C@H](O)[C@H]1O[C@H]1O[C@H](CO)[C@@H](O)[C@H](N)[C@H]1O.O=S(=O)(O)O | 0.07 | 0.13 | 
COc1ccc(Cn2cnc(-c3cncnc3-c3ccco3)c2)cc1 | 62 (≈ 187 µM) | 82 (≈ 247 µM) | 
COc1ccc(CNc2cc(-c3ccco3)nc(Cl)n2)cc1 | > 100 | > 100 | 
COc1ccc(CN(C)c2ncnc(-c3ccco3)c2N)cc1 | 9.4 (≈ 30.3 µM) | 17 (≈ 54.8 µM) | 
COc1ccc(COc2ncnc(-c3ccco3)c2NC=O)cc1 | > 100 | > 100 | 
CCc1nc(NCc2ccc(OC)cc2)c(NC=O)c(-c2ccco2)n1 | 0.26 (≈ 0.738 µM) | 0.53 (≈ 1.5 µM) | Stability [2]: Stable; IC50 [3]: > 40 µg/mL; degraded at 600 h [5]: 90%
COc1ccc(CNc2nc(N(C)C)nc(-c3ccco3)c2NC=O)cc1 | 11 (≈ 29.9 µM) | 26 (≈ 70.8 µM) | Stability [2]: Stable; Stability [4]: Stable; degraded at 600 h [5]: 12%
